From ChEMBL document CHEMBL1125366, “Low molecular weight, non-peptide fibrinogen receptor antagonists” (J Med Chem, 1992) come the findings set out here.

Molecules are shown by their SMILES. Square brackets hold non-standard residues; d marks the D form. Peptide text beside a SMILES is read from it. * marks the point of attachment. 3Abz = Nc1cccc(C(=O)O)c1; Boc = CC(C)(C)OC(=O)*

Experiment [1] addresses Integrin alpha-V/beta-3 (Homo sapiens) (UniProt P05106+P06756). As to the kind of experiment: Inhibition of fibrinogen binding to immobilized vitronectin receptor. The format is protein-complex assay. Also noted: reference not given here.
The target in experiment [2] is Integrin alpha-IIb/beta-3 (Homo sapiens) (UniProt P05106+P08514). As to the kind of experiment: Inhibition of fibrinogen binding to immobilized fibrinogen receptor. Type of experiment: protein-complex assay. The arrangement: reference not given here.
The nature of experiment [3]: Inhibition of platelet aggregation in human-platelet rich plasma(h-PRP) induced by collagen. The format is functional. The gist of the method: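 Citrated human PRP with serial inhibitor dilutions; aggregation triggered by collagen at 2.5 μg/mL (final) and followed as rate of light transmission change in an aggregometer; plasma from at least four donors.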
Experiment [4] can be described thus: Inhibition of platelet aggregation in human-platelet rich plasma(h-PRP) induced by thrombin. The format is functional. The gist of the method: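 Citrated human PRP with serial inhibitor dilutions; aggregation triggered by thrombin at 0.2 unit/mL (final) and followed as rate of light transmission change in an aggregometer; plasma from at least four donors.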

Experiment [5] in a line: Inhibition of platelet aggregation in human-platelet rich plasma(h-PRP) induced by adenosine 5'-diphosphate-(ADP). Type of experiment: functional. The procedure, abridged:
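Citrated human PRP with serial inhibitor dilutions; aggregation triggered by 10 μM ADP (final) and followed as rate of light transmission change in an aggregometer; plasma from at least four donors.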

Consider `C[C@@H](NC(=O)c1ccc(C(=N)N)cc1)C(=O)N1CCC(OCC(=O)O)CC1`, for which the results for the Ratio in experiment [1] and in experiment [2] were more than 9000 and 0.007, respectively. In addition, the IC50 was 1.1 µM in experiment [3], 1.1 µM in experiment [4] and 0.9 µM in experiment [5].

On to `N=C(N)c1ccc(C(=O)NCCCCC(=O)N[C@@H](CC(=O)O)C(=O)N[C@@H](Cc2ccccc2)C(=O)O)cc1`, for which the Ratio in experiment [1] came to 280; in experiment [2], 0.004. Further, the results for the 50% inhibitory concentration (IC50) in experiment [3], in experiment [4] and in experiment [5] were 0.4 µM, 0.1 µM and 0.2 µM, respectively.

`NCc1ccc(C(=O)Nc2cccc(C(=O)NCCC(=O)O)c2)cc1`: the concentration for half-maximal inhibition (IC50) in experiment [3] is 9.6 µM.

With `C[C@H](Cc1ccc(OCC(=O)O)cc1)NS(=O)(=O)c1ccc(C(=N)N)cc1`, the Ratio in experiment [1] is more than 30000; in experiment [2], 10.5. Besides, the IC50 is 102 µM in experiment [3], 103 µM in experiment [4] and 115 µM in experiment [5].

As to `N=C(N)c1ccc(C(=O)N[C@@H](Cc2ccc(O)cc2)C(=O)N2CCC(OCC(=O)O)CC2)cc1` [LAMIFIBAN], the figures for the Ratio in experiment [1] and in experiment [2] were 17500 and 0.0002, respectively. For the same compound, the IC50 in experiment [3] amounted to 0.02 µM; in experiment [4], 0.03 µM; in experiment [5] it was 0.03 µM.

For `N=C(N)c1ccc(C(=O)NCCC(=O)N[C@@H](CC(=O)O)C(=O)N[C@@H](Cc2ccccc2)C(=O)O)cc1`, the Ratio in experiment [1] was 4500; in experiment [2], 0.0003. In addition, the IC50 in experiment [3] amounted to 0.06 µM; in experiment [4], 0.07 µM; in experiment [5], 0.06 µM.

`C[C@@]1(C(=O)N2CCC(OCC(=O)O)CC2)CCCN1C(=O)c1ccc(C(=N)N)cc1`: the Ratio in experiment [1] stood at 12000; in experiment [2], 0.37. In addition, the half-maximal inhibitory concentration (IC50) in experiment [3] amounted to 15 µM; in experiment [4], 49 µM; in experiment [5], 13 µM.

Take `N=C(N)c1ccc(C(=O)NCCc2ccc(OCC(=O)O)cc2)cc1`: the Ratio in experiment [1] was 1300; in experiment [2], 0.028. Further, the figures for the half-inhibitory concentration (IC50) in experiment [3], in experiment [4] and in experiment [5] were 0.3 µM, 0.4 µM and 0.8 µM, respectively.

For the compound `COc1ccc(CCNC(=O)[C@H](CC(=O)O)NC(=O)CCNC(=O)c2ccc(C(=N)N)cc2)cc1`, the Ratio in experiment [1] worked out at 8000; in experiment [2], 0.002. The values for the IC50 in experiment [3], in experiment [4] and in experiment [5] were 0.1 µM, 0.13 µM and 0.12 µM, respectively.

Turning to `N=C(N)NCCC[C@H](N)C(=O)NCC(=O)N[C@@H](CC(=O)O)C(=O)N[C@@H](CO)C(=O)O`, the Ratio in experiment [1] and in experiment [2] was 1 throughout. The IC50 in experiment [3] came out at 142 µM; in experiment [4], 135 µM; in experiment [5] it was 88 µM.

In the case of `COC(=O)COc1ccc(CCNC(=O)c2ccc(C(=N)N)cc2)cc1`, the results for the Ratio in experiment [1] and in experiment [2] were 2300 and 0.45, respectively. Also, the half-inhibitory concentration (IC50) in experiment [3] was 0.3 µM; in experiment [4], 0.5 µM; in experiment [5], 0.9 µM.

`N=C(N)NCCC[C@H](N)C(=O)NCC(=O)N[C@@H](CC(=O)O)C(=O)N[C@@H](Cc1ccccc1)C(=O)O` (H-RGDF-OH): the Ratio in experiment [1] is 3.5; in experiment [2], 0.3. For the same compound, the figures for the IC50 in experiment [3], in experiment [4] and in experiment [5] were 38 µM, 21 µM and 19 µM, respectively.

Consider `CC(C)[C@H](NC(=O)[C@H](CC(=O)O)NC(=O)CNC(=O)Cc1ccc(C(=N)N)cc1)C(=O)O`, for which the Ratio in experiment [1] turned out to be 560; in experiment [2], 0.001. In addition, the IC50 in experiment [3] was found to be 0.5 µM; in experiment [4] it was 0.3 µM; in experiment [5], 0.3 µM.

Take `N=C(N)c1ccc(S(=O)(=O)NCCc2ccc(OCC(=O)O)cc2)cc1`: the Ratio in experiment [2] came to 0.2. The IC50 in experiment [3] was found to be 12 µM; in experiment [4], 12 µM; in experiment [5], 15 µM.

As to `N=C(N)c1ccc(C(=O)Nc2cccc(C(=O)NCCC(=O)O)c2)cc1`, the values for the Ratio in experiment [1] and in experiment [2] were 8000 and 0.0005, respectively. In addition, the half-inhibitory concentration (IC50) in experiment [3] is 0.4 µM; in experiment [4] it was 0.5 µM; in experiment [5], 0.2 µM.

With `N=C(N)c1ccc(C(=O)NCCC(=O)N[C@@H](CC(=O)O)C(=O)N[C@@H](Cc2ccc(O)cc2)C(=O)O)cc1`, the Ratio in experiment [2] was 6e-05. In addition, the concentration for half-maximal inhibition (IC50) came out at 0.04 µM in experiment [3], 0.02 µM in experiment [4] and 0.05 µM in experiment [5].

`COC(=O)COc1ccc(C[C@H](C)NS(=O)(=O)c2ccc(C(=N)N)cc2)cc1` showed an IC50 in experiment [3] of 11 µM.

As to `CC(C)(Oc1ccc(CCNS(=O)(=O)c2ccc(C(=N)N)cc2)cc1)C(=O)O`, the Ratio in experiment [2] was more than 100. Also, the half-inhibitory concentration (IC50) in experiment [3], in experiment [4] and in experiment [5] was more than 200 µM each time.

Regarding `N=C(N)c1ccc(C(=O)NCC(=O)N2CCC(OCC(=O)O)CC2)cc1`, the Ratio is more than 8000 in experiment [1] and 0.008 in experiment [2]. The figures for the IC50 in experiment [3], in experiment [4] and in experiment [5] were 0.1 µM, 0.09 µM and 0.11 µM, respectively.

Turning to `CN(CC(=O)c1ccc(OCC(=O)O)c(OCC(=O)O)c1)C(=O)c1ccc(C(=N)N)cc1`, the Ratio in experiment [1] worked out at 37000; in experiment [2], 0.0001. Moreover, the values for the 50% inhibitory concentration (IC50) in experiment [3], in experiment [4] and in experiment [5] were 0.07 µM, 0.06 µM and 0.07 µM, respectively.

On to `N=C(N)c1ccc(C(=O)N[C@@H](CCCN)C(=O)N2CCC(OCC(=O)O)CC2)cc1`, for which the Ratio in experiment [1] is more than 30000; in experiment [2], 0.009. In addition, the IC50 in experiment [3] is 0.07 µM; in experiment [4], 0.07 µM; in experiment [5], 0.1 µM.

`NC(N)=NCCC[C@H](N)C(=O)Nc1cccc(C(=O)NCCC(=O)O)c1`: the Ratio in experiment [1] came to 900; in experiment [2], 1.3. In addition, the IC50 in experiment [3] worked out at 50 µM; in experiment [4], 68 µM; in experiment [5], 51 µM.

Take `CC(C)[C@H](NC(=O)[C@H](CC(=O)O)NC(=O)CNC(=O)COc1ccc(C(=N)N)cc1)C(=O)O`: the figures for the Ratio in experiment [1] and in experiment [2] were 700 and 0.02, respectively. Besides, the values for the IC50 in experiment [3], in experiment [4] and in experiment [5] were 0.6 µM, 0.5 µM and 0.7 µM, respectively.

Regarding `CC(C)[C@H](NC(=O)[C@H](CC(=O)O)NC(=O)CNC(=O)[C@@H](N)CCCNC(=N)N)C(=O)O` (H-RGDV-OH), the Ratio in experiment [1] turned out to be 0.6; in experiment [2], 0.63. Moreover, the half-maximal inhibitory concentration (IC50) stood at 151 µM in experiment [3], 98 µM in experiment [4] and 127 µM in experiment [5].

For the compound `N=C(N)c1ccc(C(=O)NCC(=O)c2ccc(OCC(=O)O)cc2)cc1`, the Ratio in experiment [1] came out at 8400; in experiment [2], 0.004. The concentration for half-maximal inhibition (IC50) is 0.13 µM in experiment [3], 0.09 µM in experiment [4] and 0.09 µM in experiment [5].

`CC(C)[C@H](NC(=O)[C@H](CC(=O)O)NC(=O)CNC(=O)CCc1ccc(C(=N)N)cc1)C(=O)O` registered an IC50 in experiment [3] of 2.3 µM.

As for `N=C(N)c1ccc(C(=O)NCC(=O)N[C@@H](CC(=O)O)C(=O)N[C@@H](Cc2ccccc2)C(=O)O)cc1`, the values for the Ratio in experiment [1] and in experiment [2] were 570 and 1, respectively. The half-maximal inhibitory concentration (IC50) in experiment [3] worked out at 76 µM; in experiment [4], 78 µM.

In the case of `N=C(N)c1ccc(C(=O)NCC(=O)c2ccc(OCC(=O)O)cc2)nc1`, the Ratio was more than 20000 in experiment [1] and 0.001 in experiment [2]. For the same compound, the IC50 came out at 0.02 µM in experiment [3], 0.04 µM in experiment [4] and 0.03 µM in experiment [5].

For the compound `C[C@H](NC(=O)c1ccc(C(=N)N)cn1)C(=O)N1CCC(OCC(=O)O)CC1`, the Ratio in experiment [1] is more than 30000; in experiment [2], 0.0001. The results for the IC50 in experiment [3], in experiment [4] and in experiment [5] were 0.03 µM, 0.03 µM and 0.02 µM, respectively.

Regarding `CC(C)[C@H](NC(=O)[C@H](CC(=O)O)NC(=O)c1cccc(NC(=O)[C@H](CCCN=C(N)N)NC(=O)OC(C)(C)C)c1)C(=O)O` (Boc-R[3Abz]DV-OH), the results for the Ratio in experiment [1] and in experiment [2] were 250 and 0.06, respectively. In addition, the results for the 50% inhibitory concentration (IC50) in experiment [3], in experiment [4] and in experiment [5] were 7 µM, 4.4 µM and 4.9 µM, respectively.

As to `C[C@@H](Cc1ccc(OCC(=O)O)cc1)NS(=O)(=O)c1ccc(C(=N)N)cc1`, the figures for the Ratio in experiment [1] and in experiment [2] were 1700 and 0.34, respectively. Besides, the half-maximal inhibitory concentration (IC50) in experiment [3] was 11 µM; in experiment [4] it was 9.3 µM; in experiment [5], 7.4 µM.

As to `CC(C)[C@H](NC(=O)[C@H](CC(=O)O)NC(=O)CCCNC(=O)c1ccc(C(=N)N)cc1)C(=O)O`, the Ratio in experiment [1] was found to be 1700; in experiment [2] it was 0.002. Further, the concentration for half-maximal inhibition (IC50) in experiment [3], in experiment [4] and in experiment [5] was 0.7 µM in each case.

Regarding `N=C(N)c1ccc(C(=O)N[C@@H](CC(=O)O)C(=O)N2CCC(OCC(=O)O)CC2)cc1`, the values for the Ratio in experiment [1] and in experiment [2] were more than 30000 and 0.02, respectively. For the same compound, the IC50 in experiment [3] turned out to be 0.34 µM; in experiment [4] it was 0.38 µM; in experiment [5] it was 0.35 µM.

`C[C@H](NC(=O)c1ccc(C(=N)N)cc1)C(=O)N1CCC(OCC(=O)O)CC1` [RO-44-3888]: the figures for the Ratio in experiment [1] and in experiment [2] were more than 27000 and 0.0007, respectively. The IC50 in experiment [3] amounted to 0.07 µM; in experiment [4], 0.05 µM; in experiment [5], 0.05 µM.

As to `N=C(N)c1ccc(C(=O)N2CCC[C@H]2C(=O)N2CCC(OCC(=O)O)CC2)cc1`, the Ratio in experiment [2] worked out at 0.002. The concentration for half-maximal inhibition (IC50) amounted to 0.11 µM in experiment [3], 0.05 µM in experiment [4] and 0.06 µM in experiment [5].

On to `N=C(N)c1ccc(C(=O)NCCC(=O)NCCC(=O)O)cc1`, for which the Ratio in experiment [2] was 0.007. The results for the IC50 in experiment [3], in experiment [4] and in experiment [5] were 0.9 µM, 0.9 µM and 1.1 µM, respectively.
